# RBBP9 inhibitor: human RBBP9 inhibitors, primary screen, biochemical, fluorescence polarization, FP-Rh probe, HTS; Serine hydrolase RBBP9 (Homo sapiens), O75884; recombinant RBBP9; inhibition, % at 7.94 µM; actives 0.2% (n = 220,000); AID 1515, 2009;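 active = inhibition above the campaign mean of all tested compounds plus 3 SD, cut at about 14% in these data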;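 note: plate controls were DMSO wells with RBBP9 for no effect and wells lacking RBBP9 protein for full effect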
#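 System: RBBP9 protein / Quantity: 2.5 µM RBBP9 dispensing solution, before mixing / Also added: Serine-hydrolase probe FP-Rh, 375 nM pre-mixing / Dosing: 7.94 µM single dose, 0.794% DMSO / Timing: enzyme-compound preincubation 30 min, then probe labeling 45 min, 25 °C / Signal: FP readout at 525/598 nm / Controls: DMSO-treated enzyme wells and wells lacking RBBP9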
# LYPLA2 inh: LYPLA2 inhibitors, primary screen, counter-screen for PME1 inhibitor project, biochemical, fluorescence polarization, FP-Rh probe ABPP; inhibition, % at 5.9 µM; actives 0.38% (n = 320,000); recombinant LYPLA2; Acyl-protein thioesterase 2 (Homo sapiens), O95372;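 active = inhibition above the screen-wide mean plus 3 SD, limit set per campaign, cut at about 26% in these data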;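 note: 0% = LYPLA2 with DMSO and 100% = wells lacking LYPLA2 enzyme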
# Target sequence (O95372 whole entry, looked up): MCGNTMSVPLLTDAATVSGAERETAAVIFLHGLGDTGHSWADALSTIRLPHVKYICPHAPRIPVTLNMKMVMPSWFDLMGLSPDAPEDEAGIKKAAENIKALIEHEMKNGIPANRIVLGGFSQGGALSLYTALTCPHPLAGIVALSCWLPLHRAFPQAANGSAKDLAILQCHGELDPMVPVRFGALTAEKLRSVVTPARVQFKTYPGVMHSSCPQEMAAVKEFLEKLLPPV
# Fam108B inh: mouse Fam108B serine hydrolase inhibitors, primary screen, counter-screen for RBBP9 inhibitor project, biochemical, fluorescence polarization; recombinant Fam108B, FP-Rh probe fluorescence polarization; inhibition, % at 9.51 µM; actives 0.33% (n = 300,000); AID 1947, 2009;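 active = inhibition above the screen mean inhibition plus 3 SD, computed separately per campaign, cut at about 18% in these data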;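 note: inhibitors lower polarization as less probe binds the enzyme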
# LYPLA1 inh: LYPLA1 inhibitors, primary screen, counter-screen for PME1 inhibitor project, biochemical, fluorescence polarization, FP-Rh probe ABPP | Acyl-protein thioesterase 1 (Homo sapiens), O75608 | recombinant LYPLA1 | inhibition, % at 5.9 µM | actives 0.16% (n = 320,000) | AID 2174, 2009;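 active = inhibition above the mean of all tested compounds plus 3 SD, set per campaign, cut at about 14% in these data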;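 note: inhibitors block serine hydrolase probe labeling of LYPLA1 so polarization falls; 0% = enzyme with DMSO and 100% = wells lacking LYPLA1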
# PME-1 primary: PME-1 inhibitors via competitive probe labeling, primary screen, biochemical, fluorescence polarization, FP-Rh probe, HTS | recombinant PME-1 | inhibition, % at 5.9 µM | actives 0.53% (n = 320,000) | AID 2130, 2009;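 active = inhibition above the campaign mean of all compounds plus 3 SD, cut at about 26% in these data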;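 note: competitive labeling of PME-1 active site by serine hydrolase directed probe; 0% = PME-1 with DMSO and 100% = wells lacking PME-1 enzyme; inhibitors block probe labeling so polarization falls and inhibition rises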
# Target sequence (Q9Y570 whole entry, looked up): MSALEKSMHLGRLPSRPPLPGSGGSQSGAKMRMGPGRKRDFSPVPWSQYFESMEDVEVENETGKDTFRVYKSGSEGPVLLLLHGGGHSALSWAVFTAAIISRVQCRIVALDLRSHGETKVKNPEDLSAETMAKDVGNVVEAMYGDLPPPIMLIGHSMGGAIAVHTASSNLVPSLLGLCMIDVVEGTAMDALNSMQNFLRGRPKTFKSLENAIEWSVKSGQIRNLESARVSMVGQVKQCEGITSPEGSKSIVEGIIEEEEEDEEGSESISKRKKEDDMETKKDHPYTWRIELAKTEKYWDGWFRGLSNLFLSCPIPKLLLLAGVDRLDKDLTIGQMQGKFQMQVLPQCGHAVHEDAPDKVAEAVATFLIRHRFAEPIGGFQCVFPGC
# PAD4 inh: human PAD4 inhibitors, primary screen, biochemical, fluorescence polarization, 1536-well format | Protein-arginine deiminase type-4 (Homo sapiens), Q9UM07 | recombinant PAD4, RCA probe fluorescence polarization | inhibition, % at 6.36 µM | actives 0.41% (n = 330,000) | AID 485272, 2010;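 active = percent inhibition above a cutoff equal to the mean of all tested compounds plus 3 SD, cut at about 15% in these data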;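 note: 0% = PAD4 with RCA probe and DMSO and 100% = probe without PAD4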
# Fam108b confirm: mouse Fam108b serine hydrolase inhibitors, confirmation, counter-screen for RBBP9 inhibitor project, biochemical, fluorescence polarization, triplicate; shares compounds with Fam108B inh; AID 1978, 2009; recombinant Fam108b, FP-Rh probe fluorescence polarization; actives 44% (n = 930); inhibition, % at 9.51 µM;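 active = inhibition above a limit from the primary screen, the mean over all compounds plus 3 SD, cut at about 19% in these data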;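 note: 0% = median of active Fam108b wells and 100% = catalytically dead S170A mutant; inhibitors free the probe so polarization falls as inhibition rises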
# Fam108b inh: inhibition of mouse Fam108b by HTS hits, late-stage follow-up, biochemical, gel-based ABPP, soluble recombinant form | actives 44% (n = 260) | AID 588649, 2011 | shares compounds with Fam108B inh | fluorophosphonate probe | inhibition, % at 20 µM; in the data active = inhibition above about 40%
# Active calls of the source: *; · = no result shown. Hits are enriched below; roughly 1.3% of the tested compounds scored in any of these assays.
SMILES,RBBP9 inhibitor,LYPLA2 inh,Fam108B inh,LYPLA1 inh,PME-1 primary,PAD4 inh,Fam108b confirm,others
Cc1cccc2c(N=Nc3ccc(S(=O)(=O)Nc4cccc(Cl)c4)cc3[N+](=O)[O-])c(O)[nH]c12,-4.3,-21.8,36.1*,-26.1,31.6*,-1.3,27.7*,
COc1ccc2ncc(OC(C)=O)cc2c1,-11.7,-1.1,-2.0,-1.9,5.7,3.2,·,
Oc1ccc(N=Nc2ccccc2-c2nn[nH]n2)c(O)c1,·,8.8,39.7*,1.2,22.4,0.2,41.4*,Fam108b inh=0.0
C1=C(CCNc2ncnc3c2[nH]c2ccccc23)CCCC1,-6.4,-7.9,21.0*,-9.9,45.1*,-2.8,7.6,
CCN(CC)c1ccc(/C=N/NC(=O)OC)c(O)c1,-7.7,7.3,0.6,2.9,6.0,1.3,·,
COc1ccccc1NS(=O)(=O)c1cc(NC(=O)c2cccs2)ccc1N1CCCC1,-16.0,-7.5,6.8,-14.9,-14.5,-3.6,·,
Cn1c(=O)c2c(nc(SCC(=O)c3ccccc3F)n2C)n(C)c1=O,5.8,-3.4,-2.6,-0.6,3.0,-2.9,·,
COc1ccccc1/C=C1\S/C(=N/NC(=O)c2cccc(Br)c2)NC1=O,-10.7,2.5,20.7*,-0.3,8.4,1.1,17.1,
Cc1noc(C)c1CSCC(=O)N(C)CC(=O)Nc1ccccc1Cl,·,-2.8,-0.1,-1.5,1.6,-0.3,·,
CCN(CC)c1ccc(/C=N/NC(=O)c2cccc(S(=O)(=O)Nc3ccccc3OC)c2)c(O)c1,-13.7,4.4,57.6*,-6.7,44.6*,1.3,6.5,
COc1ccccc1NC(=O)Nc1ccc(NC(=O)c2ccccc2O)cc1,·,0.4,21.1*,-12.2,0.4,-0.3,-1.7,
Cc1ccc(S(=O)(=O)/N=C2/NC(=O)/C(=C/c3cc([N+](=O)[O-])ccc3O)S2)cc1,·,1.2,18.2*,-0.1,-17.9,1.4,21.2*,
O=C(O)c1ccc(N=Nc2c(O)[nH]c3ccc(Br)cc23)cc1,·,5.0,4.7,2.4,-0.2,-6.2,·,
COc1ccc(OC)c(NC(=O)Nc2ccc(Cl)cc2)c1,-0.1,-1.8,23.1*,-11.6,21.2,-0.4,13.5,
COc1cc(/C=C2/C(=O)N(c3ccc(Br)cc3)N=C2C)cc([N+](=O)[O-])c1O,·,0.6,3.6,-0.1,7.6,-6.5,·,
O=C(N/N=C/c1c(O)ccc2ccccc12)c1cccc(C(F)(F)F)c1,-8.0,0.8,18.7*,-10.8,14.6,0.1,9.2,
Cc1ccc(OC(=O)c2ccc(N3CCOCC3)c([N+](=O)[O-])c2)cc1,-1.1,23.2,-2.9,6.5,-2.4,2.2,·,
O=C(NC1CCCC1)C1CCC(CNS(=O)(=O)c2cccs2)CC1 (configuration not stated),-9.5,2.7,-1.7,-2.1,1.7,3.0,·,
NNC(=O)c1oc2nc(-c3cccs3)cc(-c3ccco3)c2c1N,·,3.5,24.5*,-1.2,14.2,-10.7,23.7*,
COc1ccc(NC(=O)Cn2nc(C(=O)O)c3ccccc3c2=O)cc1Cl,·,-8.4,-4.7,-6.5,1.4,3.9,·,
COc1ccc(Nc2sc(C(=O)Nc3cccc(Cl)c3)c(N)c2C(=O)Nc2ccccc2OC)cc1,-21.7,0.5,51.1*,-12.4,30.0*,-6.4,5.8,
O=C(O)COc1ccccc1/C=N/Nc1ccc(S(=O)(=O)Nc2ccc(Cl)cc2)cc1[N+](=O)[O-],1.9,2.7,18.5*,3.4,50.1*,-0.3,24.2*,
O=c1oc(-c2ccccc2NS(=O)(=O)c2ccccc2)nc2ccccc12,-10.7,-1.3,20.9*,-3.4,-2.7,-6.6,18.0,
COCCNC(=O)C(c1ccc(F)cc1)N(C(=O)CCC(=O)Nc1ccccn1)C1CCCCC1 (configuration not stated),·,2.6,7.7,-1.3,2.3,6.6,·,
Cc1ccc(-c2cc(-c3ccco3)c3c(N)c(C(=O)NN)oc3n2)cc1,14.1,5.3,30.0*,-3.9,6.3,4.1,13.5,
SMILES,RBBP9 inhibitor,LYPLA2 inh,Fam108B inh,LYPLA1 inh,PME-1 primary,PAD4 inh,Fam108b confirm,others
O=C1CCCC(O)=C1N=Nc1ccc(C(=O)O)cc1,-4.9,1.2,24.5*,-1.2,-18.2,4.5,19.7*,
O=C(Cc1ccc2ccccc2c1)NC(Cc1ccccc1)C(=O)O (configuration not stated),·,·,·,·,·,-3.8,·,
C/C(=N\OC(=O)c1ccccc1)c1cc(-c2ccc(Cl)cc2)no1,-1.2,5.2,1.1,-0.3,-5.8,-3.1,·,
CC1Oc2cc3oc4c(O)c5c(cc4c(=O)c3c(O)c2C1(C)C)C=CC(C)(C)O5 (configuration not stated),·,-9.1,-3.3,-9.0,-13.3,2.0,·,
Cc1ccc(C)c(S(=O)(=O)Nc2cc(SCC(=O)O)c(O)c3ccccc23)c1,-1.1,35.0*,28.7*,3.6,27.7*,32.5*,-10.4,
O=C(NNc1cc(N2CCOCC2)nc(N2CCOCC2)n1)C12CC3CC(CC(C3)C1)C2,-12.7,2.5,0.1,-2.5,-9.7,4.3,·,
CC(C(=O)O)N1C(=O)/C(=C/C=C/c2ccco2)SC1=S (configuration not stated),-9.3,-6.0,29.5*,-6.0,-21.8,-0.8,14.1,
O=C(Cc1ccc(NC2=NC3CS(=O)(=O)CC3S2)cc1)N1CCN(c2ccc(F)cc2)CC1 (configuration not stated),·,-1.3,3.1,-0.1,-4.1,0.7,·,
O=C(OCc1cnc(Cl)s1)c1ccccc1Cl,-3.0,4.8,-4.8,1.7,-4.3,-1.3,·,
COc1ccc(/C=N/NC(=O)c2cc(C34CC5CC(CC(C5)C3)C4)[nH]n2)cc1O,-5.5,-13.5,24.1*,-11.7,-8.4,-4.8,2.7,
CC1CCN(c2ccc(/C=N/n3nnnc3N)cc2[N+](=O)[O-])CC1,-7.5,-2.0,-0.9,-1.0,1.1,-0.3,·,
Cc1csc(NC(=O)CCCNC(=O)c2ccc(Cl)cc2)n1,·,-3.5,·,-7.9,-0.4,-1.0,·,
CCN(CC)c1ccc(/C=N/NC(=O)c2ccc3nc[nH]c3c2)c(O)c1,6.9,-7.4,22.4*,-5.0,-3.1,-0.5,7.5,
O=C(Nc1ccc(N2CCCC2)c(S(=O)(=O)Nc2cccc(C(F)(F)F)c2)c1)c1cccs1,-20.8,-5.4,21.5*,-8.7,7.8,-0.3,32.6*,Fam108b inh=85.0*
